Reference: ChEMBL document CHEMBL1817611, “Synthesis, antitubercular activity, and SAR study of N-substituted-phenylamino-5-methyl-1H-1,2,3-triazole-4-carbohydrazides” (2011)
Values after ≈ are worked out from the molar mass of the structure shown.

Test system: Mycobacterium tuberculosis
Assay: Antitubercular activity against Mycobacterium tuberculosis H37Rv ATCC 27294 by microplate alamar blue assay
Format: functional
Procedure, shortened: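 Resazurin-based (Alamar Blue) colorimetric redox indicator used to assess growth of M. tuberculosis H37Rv. MIC (µg/mL) is taken as the lowest drug concentration that prevents a colour change from blue (no growth) to pink (growth).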

| Structure (SMILES) | MIC |
| --- | --- |
| Cc1c(C(=O)N/N=C/c2ccccc2)nnn1Nc1ccc(Br)cc1 | > 100 µg/mL |
| Cc1c(C(=O)N/N=C/c2ccccc2)nnn1Nc1ccc(F)cc1 | > 100 µg/mL |
| Cc1c(C(=O)N/N=C/c2ccc(Br)s2)nnn1Nc1ccc(Br)cc1 | > 100 µg/mL |
| Cc1c(C(=O)N/N=C/c2ccc(Br)s2)nnn1Nc1ccc(F)cc1 | > 100 µg/mL |
| Cc1c(C(=O)N/N=C/c2ccco2)nnn1Nc1ccc(Br)cc1 | 25.5 µg/mL (≈ 65.5 µM) |
| Cc1c(C(=O)N/N=C/c2ccco2)nnn1Nc1ccc(F)cc1 | 12.5 µg/mL (≈ 38.1 µM) |
| Cc1c(C(=O)N/N=C/c2ccc([N+](=O)[O-])o2)nnn1Nc1ccc(Br)cc1 | 6.25 µg/mL (≈ 14.4 µM) |
| Cc1c(C(=O)N/N=C/c2ccc([N+](=O)[O-])o2)nnn1Nc1ccc(F)cc1 | 5 µg/mL (≈ 13.4 µM) |
| Cc1c(C(=O)N/N=C/c2ccc([N+](=O)[O-])o2)nnn1Nc1ccccc1 | 2.5 µg/mL (≈ 7.04 µM) |
| Cc1c(C(=O)N/N=C/c2ccc(Br)s2)nnn1Nc1ccccc1 | 12.5 µg/mL (≈ 30.8 µM) |
| Cc1c(C(=O)N/N=C/c2ccc([N+](=O)[O-])o2)nnn1Nc1ccc(Cl)cc1 | 5 µg/mL (≈ 12.8 µM) |
| Cc1c(C(=O)N/N=C/c2ccccc2)nnn1Nc1ccc(Cl)cc1 | > 100 µg/mL |
| Cc1c(C(=O)N/N=C/c2ccccc2)nnn1Nc1ccccc1 | > 100 µg/mL |
| Cc1c(C(=O)N/N=C/c2ccc(Br)s2)nnn1Nc1ccc(Cl)cc1 | > 100 µg/mL |
| Cc1c(C(=O)N/N=C/c2ccco2)nnn1Nc1ccc(Cl)cc1 | 12.5 µg/mL (≈ 36.3 µM) |
| Cc1c(C(=O)N/N=C/c2ccco2)nnn1Nc1ccccc1 | 5 µg/mL (≈ 16.1 µM) |
| CC[C@@H](CO)NCCN[C@@H](CC)CO [ETHAMBUTOL] | 2 µg/mL (≈ 9.79 µM) |
| CC(C)CCOc1ccc(NC(=S)Nc2ccc(OCCC(C)C)cc2)cc1 [TIOCARLIDE] | 2.5 µg/mL (≈ 6.24 µM) |
